Measurements published in ChEMBL document CHEMBL1142616, “New diketopiperazine alkaloids from Penicillium fellutanum” (J Nat Prod, 2000).
The source made the active and inactive calls.

Key:
Assay type in all cases: functional, cell-based
L929 = assay: Cytotoxicity against mouse L929 cells after 72 hrs
How it was run: (§1)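 Cells were exposed for 72 h of cultivation; L-929 mouse fibroblasts and HeLa human cells grown adherent, K-562 human leukemia cells grown nonadherent. Result given as IC50 in µg/mL.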

HeLa = assay: Cytotoxicity against human HeLa cells after 72 hrs; how it was run: as §1
K562 = assay: Cytotoxicity against human K562 cells after 72 hrs; how it was run: as §1

Measured: Activity

C=CC(C)(C)c1[nH]c2ccccc2c1C[C@@H]1NC(=O)[C@H](Cc2c(C(C)(C)C=C)[nH]c3ccccc23)NC1=O
inactive: all assays above

O=C1N[C@@H](Cc2c[nH]c3ccccc23)C(=O)N[C@H]1Cc1c[nH]c2ccccc12
inactive: all assays above

C=CC(C)(C)c1[nH]c2ccccc2c1C[C@@H]1NC(=O)[C@H](Cc2c[nH]c3ccccc23)NC1=O
inactive: all assays above
